Bioassay records: PubChem BioAssay, several laboratories
Rows were chosen to be rich in hits. Some 1.3% of all compounds tested hit in one or more screens of this group.
CSN inh: CSN deneddylation inhibition; Q92905; Purified CSN, SCF-Nedd8-OG deneddylation, fluorescence polarization; inhibition, % at 12.5 µM; 360,000 compounds, 0.38% hits; AID 651999;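 active means pattern-corrected inhibition above about 35%, with an unprinted fluorescence ratio check between 0.5 and 1.5, limit read from the data, passing the limit was not always enough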;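 further: 0% = enzyme with substrate and 100% = substrate without enzyme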
Target sequence (Q92905 whole entry, looked up, one chain of several): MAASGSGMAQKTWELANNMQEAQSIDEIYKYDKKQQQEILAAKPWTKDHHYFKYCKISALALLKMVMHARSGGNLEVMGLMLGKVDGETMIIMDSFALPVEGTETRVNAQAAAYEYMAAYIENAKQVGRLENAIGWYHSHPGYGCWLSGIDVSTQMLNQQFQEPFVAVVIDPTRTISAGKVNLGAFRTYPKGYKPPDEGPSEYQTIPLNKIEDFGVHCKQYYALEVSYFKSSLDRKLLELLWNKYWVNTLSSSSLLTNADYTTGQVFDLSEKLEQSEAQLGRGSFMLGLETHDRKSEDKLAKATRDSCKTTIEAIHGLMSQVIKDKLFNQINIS
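Detection – fluorescence polarization · System – HEK293T-derived human Csn5 enzyme · Controls – substrate-only high control, full reaction low control · Timing – 90 min, room temperature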
aDG glyco up: alpha-DG glycosylation activation; Pro5-aDG cells, alpha-DG glycosylation AlphaScreen (IIH6); 0% Pro5, 100% B10-LARGE cell signal; activation, % at 10 µM; 360,000 compounds, 0.22% hits; AID 624168;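 active means activation of at least 8% versus controls, or a plate z-score of at least 8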;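 further: Pro5 are CHO cells carrying HIG-tagged alpha-DG that lacks glycosylation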
Xi reactivation: X-chromosome reactivation activator; XiGFP mouse fibroblasts, % GFP-positive cells imaging, 3 d; cells co-treated with 5-aza-dC sensitizer; scaled so ellipticine positive control = 100%; activation, % at 7.58 µM; 360,000 compounds, 0.055% hits; AID 743238;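 active means mean normalized replicate activation at least 10% and every replicate at or above 10%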;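 further: 0% = median of on-plate neutral control wells and 100% = ellipticine 6 µM median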
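System: 68-5-11 XiGFP fibroblast line | Buffer or medium: DMEM containing 5-aza-dC | Compound: Single point | Times: Compounds 3 days, fix/stain 15 min at room temperature | Benchmarks: Positive control ellipticine, 6 µM final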
Rpn11 block: Rpn11 (human) deubiquitinase inhibition | O00487 | inhibition, % at 20 µM | 360,000 compounds, 0.59% hits | human 26S proteasome, Ub4-pepOG fluorescence polarization; 20S core pre-blocked with epoxomicin;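 active means inhibition at 20 µM, scaled to each plate's controls, above about 33%, limit read from the data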
Target sequence (O00487 whole entry, looked up): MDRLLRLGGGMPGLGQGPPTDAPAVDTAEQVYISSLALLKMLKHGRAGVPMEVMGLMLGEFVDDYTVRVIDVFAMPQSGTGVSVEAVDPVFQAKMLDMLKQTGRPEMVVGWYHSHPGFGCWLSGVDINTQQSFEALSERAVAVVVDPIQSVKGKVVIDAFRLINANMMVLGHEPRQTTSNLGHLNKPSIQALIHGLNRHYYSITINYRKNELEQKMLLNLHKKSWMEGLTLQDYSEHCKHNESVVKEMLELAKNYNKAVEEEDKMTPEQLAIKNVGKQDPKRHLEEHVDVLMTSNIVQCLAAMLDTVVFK
TPT1 inh: C. albicans TPT1 enzyme inhibition. recombinant caTPT1, FP RNA substrate dephosphorylation. inhibition, % at 5 µM. 300,000 compounds, 0.81% hits. AID 1962;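 active means inhibition above the mean of all tested compounds plus 3 SD, set per screening campaign, cut at about 24% in these data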;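 further: plate controls were DMSO alone for no effect and ferristatin control at 100 nM for full effect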
HNF4A DNA FP: change in binding of human HNF4 alpha to DNA. HNF4a-FITC DNA binding, fluorescence polarization, 1 h. AID 1224865. activity change, % at 10 µM. 360,000 compounds, 0.3% hits. P41235; in the data active means activity change above about 30%, passing the limit was not always enough
Starred values were filed as active, the others as inactive.

Screening O=C(O)c1ccc(Nc2ccc([N+](=O)[O-])c3nonc23)cc1 returned CSN inh 4.2, aDG glyco up 0.0, Xi reactivation 0.1, Rpn11 block 20.6 and HNF4A DNA FP 4.5.
CC(/C=C1\SC(=S)N(CCC(=O)Nc2ccccc2O)C1=O)=C\c1ccccc1 was read as CSN inh 35.7*, aDG glyco up -0.7, Xi reactivation 0.4, TPT1 inh 18.3 and HNF4A DNA FP 47.0*.
Cc1ccc(/C=c2\sc3nc(-c4ccco4)nn3c2=O)o1 was read as CSN inh 43.3*, aDG glyco up 0.0, TPT1 inh 10.9 and HNF4A DNA FP -33.5.
Screening Cc1ccc(S(=O)(=O)N(C)C[C@@H]2Oc3ncc(-c4ccccc4)cc3C(=O)N([C@@H](C)CO)C[C@@H]2C)cc1 returned Xi reactivation -0.6.
CCN(CC)CC(=O)n1c2c(c3ccccc31)CCCC2 was read as CSN inh 1.0, aDG glyco up 0.2, Rpn11 block 9.0, TPT1 inh 3.2 and HNF4A DNA FP -0.2.
Screening CCOC(=O)c1ccc(N2C(=O)c3n[nH]c(C)c3C2c2ccccn2)cc1 (stereo unspecified) returned CSN inh -1.8, aDG glyco up 4.6*, Xi reactivation 0.3, Rpn11 block 0.3, TPT1 inh -2.5 and HNF4A DNA FP 3.1.
Screening COc1ccc(NC(=O)Nc2ccc3c(c2)C(=O)N([C@H](C)CO)C[C@H](C)[C@@H](CN(C)S(=O)(=O)c2c(C)noc2C)OCCCC[C@@H](C)O3)cc1 returned Xi reactivation -0.1.
Screening O=C(NCCN1CCOCC1)c1ccc2c(c1)N(Cc1c(F)cccc1Cl)C(=O)c1ccccc1S2 returned CSN inh -2.9, aDG glyco up -0.1, Xi reactivation 0.0, Rpn11 block -2.3, TPT1 inh -2.6 and HNF4A DNA FP -0.8.
For CS(=O)(=O)N(CC(=O)N1CCN(Cc2ccccc2)CC1)Cc1ccccc1 the results were CSN inh 81.9*, aDG glyco up 0.1, Rpn11 block -3.1, TPT1 inh -2.1 and HNF4A DNA FP -4.4.
For Cc1cc(C)cc(NC(=S)Nc2cccc3cnccc23)c1 the results were CSN inh 37.1*, aDG glyco up 3.7, Xi reactivation 0.2, Rpn11 block 1.5 and HNF4A DNA FP 2.1.
Screening CCCNC(=O)N(C)C[C@@H]1Oc2ncc(-c3ccccc3)cc2C(=O)N([C@H](C)CO)C[C@@H]1C returned Xi reactivation -1.2.
`CN(C)CCNS(=O)(=O)c1ccc(N2CCN(c3ccc(F)cc3)CC2)c([N+](=O)[O-])c1` gave CSN inh 1.9, aDG glyco up 9.1*, Xi reactivation 0.1, Rpn11 block 0.0, TPT1 inh 1.5 and HNF4A DNA FP 0.0.
Screening COc1ccc(NC(=O)CSc2nc3n[nH]c(C)c3c(=N)n2-c2ccc(Cl)c(C)c2)cc1OC returned CSN inh 36.2*, aDG glyco up -0.1, Rpn11 block 4.1, TPT1 inh 1.4 and HNF4A DNA FP -2.0.
For CN(CC(=O)Nc1ccc2c(c1)OCO2)CC(=O)Nc1ccc(F)c(F)c1F the results were CSN inh 2.0, aDG glyco up 0.1, Xi reactivation 0.0, Rpn11 block -7.7 and HNF4A DNA FP 3.6.
For CCOc1ccc(S(=O)(=O)Nc2cc(SCC(=O)O)c(O)c3ccccc23)cc1 the results were CSN inh 19.5, aDG glyco up 3.9*, Xi reactivation -0.1, Rpn11 block 9.0 and HNF4A DNA FP 3.2.
`Clc1ccccc1C1CC(c2ccccc2)=Nc2ccccc2N1` (stereo unspecified) gave CSN inh 1.7, aDG glyco up 0.0, Xi reactivation 0.0, Rpn11 block 5.1, TPT1 inh -0.6 and HNF4A DNA FP 3.2.
For CO[C@H]1CN(C)C(=O)c2cc(NS(=O)(=O)c3ccccc3)ccc2OC[C@@H](C)N(Cc2cccnc2)C[C@@H]1C the results were Xi reactivation -0.5.
Cc1cc(C)c(C(=O)OCC(=O)Nc2cccc(S(=O)(=O)N3CCCCC3)c2)c(C)c1 was read as CSN inh active, aDG glyco up 0.2, Xi reactivation 0.4, Rpn11 block -0.7, TPT1 inh 2.0 and HNF4A DNA FP -3.9.
For COc1ccccc1Cc1c(-c2ccccc2)nc2ccc(Cl)cn12 the results were CSN inh 5.3, aDG glyco up -0.1, Xi reactivation 0.9, Rpn11 block 9.9 and HNF4A DNA FP 12.2.
`COc1ccc(-c2ccc3c(c2)S(=O)(=O)c2cccc(C(=O)NCCOc4ccccc4Cl)c2C3=O)cc1OC` gave CSN inh 65.0*, aDG glyco up -0.3, Xi reactivation 0.1, Rpn11 block 9.5 and HNF4A DNA FP -17.0.
`Cc1ccc(S(=O)(=O)N(C)C[C@@H]2Oc3ncc(C#Cc4ccc(C(F)(F)F)cc4)cc3C(=O)N([C@H](C)CO)C[C@@H]2C)cc1` gave Xi reactivation 0.4.
`CC1(C)C(/C=C/C=C/C=C/C=C2\N(CCCCS(=O)(=O)O)c3ccc4ccccc4c3C2(C)C)=[N+](CCCCS(=O)(=O)[O-])c2ccc3ccccc3c21` gave CSN inh 82.7, aDG glyco up 0.5, Rpn11 block 26.9, TPT1 inh 75.3* and HNF4A DNA FP -24.9.
Screening C#CCOCCOCCOCCNc1nc(N2CCN(C(=O)CCCCCCCCCCNC(=O)Cn3cc(C[C@@H](C)O)nn3)CC2)nc(N2CCN(C(=O)CCCCCCCCCCNC(=O)[C@H](CCCN=C(N)N)n3cc(C[C@@H](C)CC)nn3)CC2)n1 returned CSN inh 44.0*, aDG glyco up -0.2, Rpn11 block 84.1*, TPT1 inh 0.3 and HNF4A DNA FP 160.0.
For CC=Cc1ccc2n(c1=O)C[C@H]1[C@H](CO)[C@@H](C(=O)N(C)C)[C@@H]2N1Cc1cc(F)ccc1F (mixture of isomers) the results were Xi reactivation 1.0.
`COc1ccc(CN(C)C[C@@H]2Oc3ccc(NC(=O)CCCCCC(=O)Nc4ccccc4N)cc3CC(=O)N([C@H](C)CO)C[C@@H]2C)cc1` gave Xi reactivation -0.2.
`COc1cccc(S(=O)(=O)N[C@H]2C=C[C@@H](CC(=O)NCc3ccc(Cl)cc3)O[C@@H]2CO)c1` gave Xi reactivation 1.2.
For COc1ccc([C@H]2[C@H](C(=O)OC(C)(C)C)N3N=Cc4ccccc4C3C23C(=O)c2ccccc2C3=O)cc1OC (stereo partly specified) the results were CSN inh -0.7, aDG glyco up 9.9*, Rpn11 block 13.9, TPT1 inh 1.7 and HNF4A DNA FP 1.2.
`O=S(=O)(N[C@H]1CC[C@@H](CCn2cc(C3(O)CCCC3)nn2)O[C@@H]1CO)c1ccc(Cl)cc1` gave Xi reactivation 3.4.
